Laboratory results as given in ChEMBL document CHEMBL1152545, “Fluorinated indazoles as novel selective inhibitors of nitric oxide synthase (NOS): synthesis and biological evaluation” (Bioorg Med Chem, 2009).

What was measured:
[1] = target: Nitric oxide synthase, inducible (Rattus norvegicus) (UniProt Q06518); test: Inhibition of Wistar rat NOS2 assessed as L-[3H]citrulline formation at 1 mM by liquid scintillation counting relative to control in presence of EDTA
How it was run: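 NOS-II source: lung homogenate (0.1 g/mL, Tris/DTT/protease inhibitors, pH 7.6, 2500g supernatant) from male Wistar rats 6 h after iv LPS 10 mg/kg in saline. 10 µL sample incubated 30 min at 37 °C with 10 µM L-arginine plus 40 nM L-3H-arginine, H4-biopterin, FAD, CaCl2, 10 mM EDTA; NADPH started reaction. Compound 1 mM; three experiments in triplicate; mean ± SEM.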

Nitric oxide synthase 1 [2] = target: T1, Nitric oxide synthase 1 (Homo sapiens, UniProt P29475); test: Inhibition of recombinant NOS1 assessed as citrulline formation
Nitric oxide synthase 1 [3] = target: T1, Nitric oxide synthase 1; test: Inhibition of NOS1
[4] = target: Nitric oxide synthase, inducible (Homo sapiens, UniProt P35228); test: Inhibition of NOS2
How it was run: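 NOS-II source was lung homogenate (2500g supernatant) from male Wistar rats killed 6 h after iv LPS 10 mg/kg. Incubation ran 30 min at 37 °C, pH 7.6, with 10 µM L-arginine, 40 nM L-3H-arginine, cofactors and 0.75 mM NADPH, plus 10 mM EDTA to exclude NOS-I. Read-out was 3H-citrulline formed. Compounds were tested at 1 mM, or 0.1–1 mM for dose-response, in three experiments run in triplicate.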

[5] = target: Nitric oxide synthase, inducible (Rattus norvegicus) (UniProt Q06518); test: Inhibition of Wistar rat NOS2 assessed as L-[3H]citrulline formation by liquid scintillation counting relative to control in presence of EDTA
How it was run: (§1)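 Lung homogenate (0.1 g/mL, pH 7.6 Tris with protease inhibitors, 2500g supernatant) from male Wistar rats given 10 mg/kg LPS iv in saline 6 h before. L-3H-arginine (40 nM, plus 10 µM L-arginine) to L-3H-citrulline conversion, 0.75 mM NADPH, 30 min at 37 °C, 10 mM EDTA. Compound at 0.1, 0.5 or 1 mM. Three experiments in triplicate.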

[6] = target: Nitric oxide synthase, inducible (Rattus norvegicus) (UniProt Q06518); test: Inhibition of Wistar rat NOS2 assessed as enzyme activity at 1 mM by liquid scintillation counting relative to control in presence of EDTA; set-up: scale not given: the % may be the effect or the level left; how it was run: as §1
[7] = target: Nitric oxide synthase, inducible (Rattus norvegicus) (UniProt Q06518); test: Inhibition of Wistar rat NOS2 assessed as enzyme activity at 0.5 mM by liquid scintillation counting relative to control in presence of EDTA; set-up: scale not given: the % may be the effect or the level left; how it was run: as §1
[8] = target: Nitric oxide synthase, inducible (Rattus norvegicus) (UniProt Q06518); test: Inhibition of Wistar rat NOS2 assessed as enzyme activity at 0.1 mM by liquid scintillation counting relative to control in presence of EDTA; set-up: scale not given: the % may be the effect or the level left; how it was run: as §1

Sequence of Nitric oxide synthase, inducible (Rattus norvegicus) (Q06518 whole entry): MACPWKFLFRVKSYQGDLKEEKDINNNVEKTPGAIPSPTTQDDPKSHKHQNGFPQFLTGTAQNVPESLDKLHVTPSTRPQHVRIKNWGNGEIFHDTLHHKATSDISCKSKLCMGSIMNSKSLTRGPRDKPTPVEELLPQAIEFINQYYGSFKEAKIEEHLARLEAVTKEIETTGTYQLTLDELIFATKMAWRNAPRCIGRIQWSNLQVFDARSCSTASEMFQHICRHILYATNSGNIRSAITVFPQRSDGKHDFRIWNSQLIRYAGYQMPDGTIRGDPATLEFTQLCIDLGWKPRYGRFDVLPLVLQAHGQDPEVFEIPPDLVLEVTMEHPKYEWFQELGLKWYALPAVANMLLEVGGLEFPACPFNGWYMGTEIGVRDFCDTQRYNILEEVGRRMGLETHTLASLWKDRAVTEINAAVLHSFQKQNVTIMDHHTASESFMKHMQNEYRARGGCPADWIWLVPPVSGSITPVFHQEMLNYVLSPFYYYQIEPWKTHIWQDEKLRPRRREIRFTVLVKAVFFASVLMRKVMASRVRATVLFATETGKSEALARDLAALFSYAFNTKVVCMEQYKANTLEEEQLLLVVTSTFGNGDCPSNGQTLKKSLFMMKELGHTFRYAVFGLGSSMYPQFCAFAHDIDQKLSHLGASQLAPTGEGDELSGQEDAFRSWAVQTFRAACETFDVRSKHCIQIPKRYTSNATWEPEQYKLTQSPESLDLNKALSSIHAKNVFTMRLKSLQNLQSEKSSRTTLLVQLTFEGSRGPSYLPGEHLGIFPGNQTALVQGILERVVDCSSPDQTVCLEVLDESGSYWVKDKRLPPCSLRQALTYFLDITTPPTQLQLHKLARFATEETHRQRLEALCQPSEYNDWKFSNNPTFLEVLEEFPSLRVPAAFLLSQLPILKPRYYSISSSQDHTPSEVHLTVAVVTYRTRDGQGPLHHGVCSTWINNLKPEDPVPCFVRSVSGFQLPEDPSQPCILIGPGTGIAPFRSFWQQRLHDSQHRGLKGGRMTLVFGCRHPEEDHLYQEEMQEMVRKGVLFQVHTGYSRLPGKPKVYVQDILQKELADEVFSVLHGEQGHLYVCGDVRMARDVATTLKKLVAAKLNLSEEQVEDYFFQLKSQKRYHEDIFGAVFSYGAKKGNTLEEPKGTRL
T1 sequence (P29475 whole entry): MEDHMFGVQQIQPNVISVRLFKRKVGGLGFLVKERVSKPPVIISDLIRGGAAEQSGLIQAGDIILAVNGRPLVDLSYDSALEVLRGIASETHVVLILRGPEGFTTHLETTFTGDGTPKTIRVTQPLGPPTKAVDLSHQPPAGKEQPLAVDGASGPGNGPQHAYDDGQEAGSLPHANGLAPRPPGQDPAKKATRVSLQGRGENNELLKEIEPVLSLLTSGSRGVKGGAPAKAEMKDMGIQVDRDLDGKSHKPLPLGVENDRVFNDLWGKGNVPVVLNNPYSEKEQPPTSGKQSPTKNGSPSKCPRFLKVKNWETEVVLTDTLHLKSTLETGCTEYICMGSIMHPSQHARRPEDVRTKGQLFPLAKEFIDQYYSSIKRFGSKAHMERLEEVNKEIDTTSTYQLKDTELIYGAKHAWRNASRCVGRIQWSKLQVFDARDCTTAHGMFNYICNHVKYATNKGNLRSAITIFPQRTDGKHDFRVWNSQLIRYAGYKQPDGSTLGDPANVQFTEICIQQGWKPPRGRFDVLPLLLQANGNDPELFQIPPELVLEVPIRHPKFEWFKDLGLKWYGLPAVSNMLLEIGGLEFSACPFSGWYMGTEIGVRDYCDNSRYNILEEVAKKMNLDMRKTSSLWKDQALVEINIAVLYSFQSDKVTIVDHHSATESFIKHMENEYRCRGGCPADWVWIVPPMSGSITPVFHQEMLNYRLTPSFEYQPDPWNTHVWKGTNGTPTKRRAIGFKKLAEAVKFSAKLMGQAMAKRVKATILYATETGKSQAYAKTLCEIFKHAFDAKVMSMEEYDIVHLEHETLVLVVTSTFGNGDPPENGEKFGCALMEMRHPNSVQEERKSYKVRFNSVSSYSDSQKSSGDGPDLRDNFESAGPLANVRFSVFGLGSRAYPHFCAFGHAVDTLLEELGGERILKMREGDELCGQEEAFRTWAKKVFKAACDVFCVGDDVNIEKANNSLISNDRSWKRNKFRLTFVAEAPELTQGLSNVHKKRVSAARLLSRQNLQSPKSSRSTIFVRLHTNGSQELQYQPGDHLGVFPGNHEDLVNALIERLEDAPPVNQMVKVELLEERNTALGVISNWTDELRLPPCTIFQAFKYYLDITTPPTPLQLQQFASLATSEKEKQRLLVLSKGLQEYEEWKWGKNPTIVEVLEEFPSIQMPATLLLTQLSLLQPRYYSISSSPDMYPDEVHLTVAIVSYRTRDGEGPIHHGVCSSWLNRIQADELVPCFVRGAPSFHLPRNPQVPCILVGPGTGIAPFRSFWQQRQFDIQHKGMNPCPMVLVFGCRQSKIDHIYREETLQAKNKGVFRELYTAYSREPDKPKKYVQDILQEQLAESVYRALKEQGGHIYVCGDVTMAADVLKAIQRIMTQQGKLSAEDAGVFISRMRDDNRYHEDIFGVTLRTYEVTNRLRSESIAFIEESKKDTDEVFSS
Sequence of Nitric oxide synthase, inducible (P35228 whole entry): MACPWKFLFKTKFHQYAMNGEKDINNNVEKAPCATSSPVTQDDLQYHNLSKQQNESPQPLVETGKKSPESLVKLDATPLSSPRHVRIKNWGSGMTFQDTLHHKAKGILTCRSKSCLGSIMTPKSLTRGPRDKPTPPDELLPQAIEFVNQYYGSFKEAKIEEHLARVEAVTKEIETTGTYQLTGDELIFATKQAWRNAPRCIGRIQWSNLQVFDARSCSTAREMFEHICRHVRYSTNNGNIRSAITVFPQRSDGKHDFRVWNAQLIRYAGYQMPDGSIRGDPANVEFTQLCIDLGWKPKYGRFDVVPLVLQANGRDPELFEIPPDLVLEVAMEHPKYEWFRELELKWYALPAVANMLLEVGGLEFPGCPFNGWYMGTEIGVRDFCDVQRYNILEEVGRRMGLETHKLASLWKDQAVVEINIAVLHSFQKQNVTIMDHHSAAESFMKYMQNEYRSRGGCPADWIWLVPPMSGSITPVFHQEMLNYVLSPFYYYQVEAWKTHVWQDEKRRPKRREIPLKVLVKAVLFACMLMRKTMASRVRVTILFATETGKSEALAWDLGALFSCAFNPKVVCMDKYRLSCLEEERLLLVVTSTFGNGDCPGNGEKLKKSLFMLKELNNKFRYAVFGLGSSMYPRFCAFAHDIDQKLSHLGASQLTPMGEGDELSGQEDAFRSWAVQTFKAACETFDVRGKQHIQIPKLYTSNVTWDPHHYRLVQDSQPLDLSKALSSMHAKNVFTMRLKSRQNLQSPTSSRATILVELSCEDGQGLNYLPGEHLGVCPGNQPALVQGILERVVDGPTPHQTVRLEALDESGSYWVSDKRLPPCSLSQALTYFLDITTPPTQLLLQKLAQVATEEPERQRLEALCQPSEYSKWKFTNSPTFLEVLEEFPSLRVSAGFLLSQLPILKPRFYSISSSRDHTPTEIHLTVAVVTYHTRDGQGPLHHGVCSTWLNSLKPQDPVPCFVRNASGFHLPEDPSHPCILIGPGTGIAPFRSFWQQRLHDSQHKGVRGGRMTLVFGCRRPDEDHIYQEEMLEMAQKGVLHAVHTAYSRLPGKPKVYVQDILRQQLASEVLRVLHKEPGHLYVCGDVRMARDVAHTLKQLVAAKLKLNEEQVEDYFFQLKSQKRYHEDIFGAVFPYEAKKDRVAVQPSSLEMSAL

| Compound | inhibition [1] | IC50 (Nitric oxide synthase 1 [3]) | further results |
| --- | --- | --- | --- |
| Oc1n[nH]c2c(F)c(F)c(F)c(F)c12 | 6% |  |  |
| Nc1ccc2cn[nH]c2c1 |  |  | IC50 (Nitric oxide synthase 1 [2]): > 1000 µM |
| Brc1cccc2[nH]ncc12 |  | 2.4 µM |  |
| Clc1n[nH]c2ccccc12 |  |  | IC50 (Nitric oxide synthase 1 [2]): 100 µM |
| Brc1cccc2cn[nH]c12 |  | 14 µM |  |
| O=[N+]([O-])c1cccc2[nH]ncc12 |  | 3.1 µM |  |
| Clc1ccc2cn[nH]c2c1 |  | 22 µM |  |
| O=[N+]([O-])c1cccc2c(Br)n[nH]c12 | 97% | 0.17 µM | IC50 [4]: 0.29 µM |
| O=[N+]([O-])c1ccc2[nH]ncc2c1 |  | 47 µM |  |
| Cn1nc(Br)c2cccc([N+](=O)[O-])c21 | 10% |  |  |
| c1ccc2[nH]ncc2c1 [INDAZOLE] |  |  | IC50 (Nitric oxide synthase 1 [2]): 178 µM |
| Cc1n[nH]c2c(F)c(F)c(F)c(F)c12 | 83% |  |  |
| Fc1c(F)c(F)c2c(-c3ccccc3)n[nH]c2c1F | 37% |  |  |
| Cn1ncc2cccc([N+](=O)[O-])c21 | 25% |  |  |
| Ic1cccc2[nH]ncc12 |  | 17 µM |  |
| Cc1n[nH]c2c1C(=O)CC(C)(C)C2 | 22% |  |  |
| Brc1ccc2[nH]ncc2c1 |  | 72 µM |  |
| CCc1n[nH]c2ccccc12 |  |  | IC50 (Nitric oxide synthase 1 [2]): 310 µM |
| Clc1cccc2[nH]ncc12 |  | 44 µM |  |

| Compound | inhibition [1] | IC50 (Nitric oxide synthase 1 [3]) | further results |
| --- | --- | --- | --- |
| Fc1c(F)c(F)c(-c2n[nH]c3c(F)c(F)c(F)c(F)c23)c(F)c1F | 80% |  | inhibition [5]: Dose-dependent effect; Activity [6]: 20%; Activity [7]: 58%; Activity [8]: 90%; IC50 [4]: 400 µM |
| Cn1nc2c([N+](=O)[O-])cccc2c1Br | 7% |  |  |
| CC12CCC(C3C=NN=C31)C2(C)C (racemic) | 20% |  |  |
| Nc1cccc2cn[nH]c12 |  |  | IC50 (Nitric oxide synthase 1 [2]): 115 µM |
| Clc1cccc2cn[nH]c12 |  | 4.2 µM |  |
| Cc1n[nH]c2c1C(=O)CCC2 | 4% |  |  |
| O=[N+]([O-])c1ccc2cn[nH]c2c1 |  | 32 µM |  |
| Clc1ccc2[nH]ncc2c1 |  | 59 µM |  |
| O=C1CCCc2[nH]ncc21 | 23% |  |  |
| O=[N+]([O-])c1ccc2c(Cl)n[nH]c2c1 |  | 158 µM |  |
| Fc1c(F)c(F)c2c(C(F)(F)F)n[nH]c2c1F | 21% |  |  |
| CC1(C)CC(=O)c2cn[nH]c2C1 | 2% |  |  |
| Brc1ccc2cn[nH]c2c1 |  | 4.3 µM |  |
| Ic1ccc2[nH]ncc2c1 |  | 37 µM |  |
| Nc1ccc2[nH]ncc2c1 |  |  | IC50 (Nitric oxide synthase 1 [2]): > 1000 µM |
| Cn1cc2cccc([N+](=O)[O-])c2n1 | 36% |  |  |
| O=[N+]([O-])c1cccc2cn[nH]c12 [7-NITROINDAZOLE] | 84% |  | IC50 [4]: 5.8 µM |
| O=c1[nH][nH]c2ccccc12 |  |  | IC50 (Nitric oxide synthase 1 [2]): > 1000 µM |
